Data as given in ChEMBL document CHEMBL1137378, “Antibacterial agent discovery using thymidylate synthase biolibrary screening” (J Med Chem, 2006).
In brackets after ≈: the same amount, converted by molar mass.

Key:
[1] = system: Staphylococcus aureus; assay: Antibacterial activity against Staphylococcus aureus 341; assay type: functional
Method in brief: (§1)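 Wild-type strain panel (18 Gram-positive and Gram-negative strains). Bacteria grown in Mueller-Hinton broth at 37 °C for 24 h. Exponentially growing cultures diluted in sterile liquid medium to a final inoculum of about 1 × 10⁴ CFU/mL, then exposed to increasing compound concentrations. MIC taken as the lowest concentration with no evident bacterial growth.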

[2] = system: Staphylococcus saprophyticus; assay: Antibacterial activity against Staphylococcus saprophyticus ATCC 15305; assay type: functional; method in brief: as §1
[3] = system: Listeria monocytogenes; assay: Antibacterial activity against Listeria monocytogenes 7; assay type: functional; method in brief: as §1
[4] = system: Escherichia coli; assay: Antibacterial activity against Escherichia coli 292; assay type: functional; method in brief: as §1
[5] = system: Staphylococcus haemolyticus; assay: Antibacterial activity against Staphylococcus haemolyticus ATCC 2997; assay type: functional; method in brief: as §1
[6] = system: Listeria monocytogenes; assay: Antibacterial activity against Listeria monocytogenes 6; assay type: functional; method in brief: as §1
[7] = system: Listeria monocytogenes; assay: Antibacterial activity against Listeria monocytogenes 5; assay type: functional; method in brief: as §1
[8] = system: Listeria monocytogenes; assay: Antibacterial activity against Listeria monocytogenes ATCC 4428; assay type: functional; method in brief: as §1
[9] = system: Escherichia coli; assay: Antibacterial activity against Escherichia coli 256; assay type: functional; method in brief: as §1
[10] = system: Listeria monocytogenes; assay: Antibacterial activity against Listeria monocytogenes 3; assay type: functional; method in brief: as §1
[11] = system: Listeria monocytogenes; assay: Antibacterial activity against Listeria monocytogenes 8; assay type: functional; method in brief: as §1
[12] = system: Staphylococcus aureus; assay: Antibacterial activity against Staphylococcus aureus ATCC 29213; assay type: functional; method in brief: as §1
[13] = system: Staphylococcus aureus; assay: Antibacterial activity against Staphylococcus aureus 343; assay type: functional; method in brief: as §1
[14] = system: Staphylococcus aureus; assay: Antibacterial activity against Staphylococcus aureus K28; assay type: functional; method in brief: as §1
[15] = system: Enterococcus faecalis; assay: Antibacterial activity against Enterococcus faecalis ATCCC29212; assay type: functional; method in brief: as §1
[16] = system: Streptococcus; assay: Antibacterial activity against Streptococcus 42; assay type: functional; method in brief: as §1
[17] = system: Citrobacter; assay: Antibacterial activity against Citrobacter 224; assay type: functional; method in brief: as §1
[18] = system: Listeria monocytogenes; assay: Antibacterial activity against Listeria monocytogenes 4; assay type: functional; method in brief: as §1
[19] = Specificity Index, Ki for human thymidylate synthase/Ki for Escherichia coli thymidylate synthase
[20] = molecular target: T1, Dihydrofolate reductase (Homo sapiens, UniProt P00374); assay: Inhibition of human dihydrofolate reductase
T1 sequence (P00374 whole entry): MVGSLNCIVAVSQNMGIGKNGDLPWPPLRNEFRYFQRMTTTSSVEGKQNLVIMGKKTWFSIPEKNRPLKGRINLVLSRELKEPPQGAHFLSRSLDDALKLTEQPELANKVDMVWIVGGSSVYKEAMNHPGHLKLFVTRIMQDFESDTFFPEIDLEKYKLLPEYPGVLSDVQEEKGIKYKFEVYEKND
Method in brief: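 Purified human DHFR assayed spectrophotometrically at 25 °C by the fall in A340 on DHF reduction. Ki from steady-state kinetics.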

[21] = molecular target: Thymidylate synthase (Homo sapiens, UniProt P04818); assay: Inhibition of human thymidylate synthase
Sequence of Thymidylate synthase (Homo sapiens, UniProt P04818) (P04818 whole entry): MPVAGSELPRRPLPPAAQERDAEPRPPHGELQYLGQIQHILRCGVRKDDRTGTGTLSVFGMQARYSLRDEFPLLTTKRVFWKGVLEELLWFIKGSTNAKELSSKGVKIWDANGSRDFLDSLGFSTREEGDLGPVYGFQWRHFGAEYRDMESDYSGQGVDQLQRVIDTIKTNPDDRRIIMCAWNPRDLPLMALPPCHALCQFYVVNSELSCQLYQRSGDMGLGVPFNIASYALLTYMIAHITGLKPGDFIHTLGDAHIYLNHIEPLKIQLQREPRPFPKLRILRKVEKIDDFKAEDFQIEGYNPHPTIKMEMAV

[22] = molecular target: T2, Thymidylate synthase (Cryptococcus neoformans var. neoformans B-3501A, UniProt P0CS13); assay: Inhibition of Cryptococcus neoformans thymidylate synthase
T2 sequence (P0CS13 whole entry): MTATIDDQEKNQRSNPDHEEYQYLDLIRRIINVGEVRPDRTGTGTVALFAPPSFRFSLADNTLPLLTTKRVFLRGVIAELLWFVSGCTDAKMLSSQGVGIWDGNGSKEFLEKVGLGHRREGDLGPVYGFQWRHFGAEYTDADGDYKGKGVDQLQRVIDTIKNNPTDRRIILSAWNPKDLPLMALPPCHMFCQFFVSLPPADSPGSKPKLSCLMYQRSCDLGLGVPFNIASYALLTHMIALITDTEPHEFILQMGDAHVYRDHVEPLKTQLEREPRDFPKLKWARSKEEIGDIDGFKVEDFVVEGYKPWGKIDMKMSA

[23] = organism: Homo sapiens; assay: Selectivity Index, Ki for human dihydrofolate reductase/Ki for human thymidylate synthase
[24] = molecular target: Thymidylate synthase (Escherichia coli, UniProt C3SWJ7); assay: Inhibition of Escherichia coli thymidylate synthase
Sequence of Thymidylate synthase (Escherichia coli, UniProt C3SWJ7) (C3SWJ7 whole entry): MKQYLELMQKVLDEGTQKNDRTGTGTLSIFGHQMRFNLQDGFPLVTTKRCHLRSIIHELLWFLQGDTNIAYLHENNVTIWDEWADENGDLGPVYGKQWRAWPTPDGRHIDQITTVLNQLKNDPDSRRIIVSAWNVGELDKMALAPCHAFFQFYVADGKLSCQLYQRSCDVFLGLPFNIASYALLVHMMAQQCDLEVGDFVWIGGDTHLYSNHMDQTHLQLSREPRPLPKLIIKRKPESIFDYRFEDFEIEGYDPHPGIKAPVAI

[25] = Specificity Index, Ki for human thymidylate synthase/Ki for Lactobacillus casei thymidylate synthase
[26] = molecular target: T3, Thymidylate synthase (Lactobacillus casei, UniProt P00469); assay: Inhibition of Lactobacillus casei thymidylate synthase; design: species or system Lacticaseibacillus casei
T3 sequence (P00469 whole entry): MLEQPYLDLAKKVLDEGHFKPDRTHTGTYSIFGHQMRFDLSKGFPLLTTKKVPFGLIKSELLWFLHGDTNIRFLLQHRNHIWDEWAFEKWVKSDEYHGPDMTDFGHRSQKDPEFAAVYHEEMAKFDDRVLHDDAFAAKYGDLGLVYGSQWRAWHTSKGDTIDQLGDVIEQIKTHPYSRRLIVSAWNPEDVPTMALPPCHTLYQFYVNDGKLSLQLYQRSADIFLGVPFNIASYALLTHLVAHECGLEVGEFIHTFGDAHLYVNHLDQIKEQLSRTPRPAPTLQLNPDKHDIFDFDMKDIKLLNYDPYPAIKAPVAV

[27] = Specificity Index, Ki for human thymidylate synthase/Ki for Cryptococcus neoformans thymidylate synthase
Method in brief: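 Specificity index is Ki of hTS divided by Ki of the pathogen TS (LcTS, EcTS or CnTS). Each enzyme was purified to >95% and assayed spectrophotometrically at 340 nm, 20 °C. Buffer was TES 50 mM pH 7.4 with MgCl2, formaldehyde, EDTA and 2-mercaptoethanol, plus dUMP 100 µM, mTHF 140 µM and enzyme 0.07 µM.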

[28] = system: Vero; assay: Cytotoxicity against Vero cells measured as percent of cell growth at 12.05 mg/L relative to control by MTT assay; assay type: functional, Chlorocebus sabaeus
Method in brief: (§2)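 VERO cells grown in MEM with 5% heat-inactivated (56 °C, 30 min) FCS, penicillin, streptomycin and L-glutamine. Cultures were watched for 2 days and live cells counted. Cells were then exposed to increasing compound concentrations; wells with cells only served as control. After 24 h, mitochondrial dehydrogenase activity was read by MTT. Trypan blue exclusion was also run.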

[29] = system: Vero; assay: Cytotoxicity against Vero cells measured as percent of cell growth at 25 mg/L relative to control by MTT assay; assay type: functional, Chlorocebus sabaeus; method in brief: as §2
[30] = system: Vero; assay: Cytotoxicity against Vero cells measured as percent of cell growth at 50 mg/L relative to control by MTT assay; assay type: functional, Chlorocebus sabaeus; method in brief: as §2
[31] = system: Vero; assay: Cytotoxicity against Vero cells measured as percent of cell growth at 6.25 mg/L relative to control by MTT assay; assay type: functional, Chlorocebus sabaeus; method in brief: as §2
[32] = system: Vero; assay: Cytotoxicity against Vero cells measured as percent of cell growth at 1.56 mg/L relative to control by MTT assay; assay type: functional, Chlorocebus sabaeus; method in brief: as §2
[33] = system: Vero; assay: Cytotoxicity against Vero cells measured as percent of cell growth at 3.12 mg/L relative to control by MTT assay; assay type: functional, Chlorocebus sabaeus; method in brief: as §2

## O=C(O)c1cn(C2CC2)c2cc(N3CCNCC3)c(F)cc2c1=O [CIPROFLOXACIN]
[1]
  MIC: 1.2 µg/mL (≈ 3.62 µM)
[2]
  MIC: 1 µg/mL (≈ 3.02 µM)
[3]
  MIC: 1 µg/mL (≈ 3.02 µM)
[4]
  MIC: > 25 µg/mL
[5]
  MIC: 2.5 µg/mL (≈ 7.54 µM)
[6]
  MIC: 2.5 µg/mL (≈ 7.54 µM)
[7]
  MIC: 2.5 µg/mL (≈ 7.54 µM)
[8]
  MIC: 2.5 µg/mL (≈ 7.54 µM)
[9]
  MIC: > 25 µg/mL
[10]
  MIC: 2.5 µg/mL (≈ 7.54 µM)
[11]
  MIC: 1 µg/mL (≈ 3.02 µM)
[12]
  MIC: 0.5 µg/mL (≈ 1.51 µM)
[13]
  MIC: 0.5 µg/mL (≈ 1.51 µM)
[14]
  MIC: 0.5 µg/mL (≈ 1.51 µM)
[15]
  MIC: 12.5 µg/mL (≈ 37.7 µM)
[16]
  MIC: > 5 µg/mL
[17]
  MIC: > 25 µg/mL
[18]
  MIC: 1 µg/mL (≈ 3.02 µM)

## O=C1OC(c2ccc(O)c(I)c2)(c2ccc(O)c(I)c2)c2c1ccc1ccccc21
[19]
  Ratio Ki: > 163
[20]
  Ki: 3.9 µM
[21]
  Ki: > 245 µM
[22]
  Ki: 4.5 µM
[23]
  Selectivity index: < 0.01
[24]
  Ki: 1.5 µM
[25]
  Ratio Ki: > 123
[26]
  Ki: 2 µM
[27]
  Ratio Ki: > 54

## O=C1OC(c2ccc(O)c(Br)c2)(c2ccc(O)c(Br)c2)c2ccc(Cl)c3cccc1c23
[19]
  Ratio Ki: > 60
[1]
  MIC: 2.5 µg/mL (≈ 4.46 µM)
[2]
  MIC: 1 µg/mL (≈ 1.78 µM)
[28]
  Activity: 97%
[3]
  MIC: 2.5 µg/mL (≈ 4.46 µM)
[4]
  MIC: > 25 µg/mL
[5]
  MIC: 5 µg/mL (≈ 8.92 µM)
[6]
  MIC: 2.5 µg/mL (≈ 4.46 µM)
[7]
  MIC: 5 µg/mL (≈ 8.92 µM)
[29]
  Activity: 85%
[20]
  Ki: 13 µM
[30]
  Activity: 61%
[31]
  Activity: 97%
[8]
  MIC: 1 µg/mL (≈ 1.78 µM)
[9]
  MIC: > 25 µg/mL
[10]
  MIC: 5 µg/mL (≈ 8.92 µM)
[11]
  MIC: 5 µg/mL (≈ 8.92 µM)
[12]
  MIC: 2.5 µg/mL (≈ 4.46 µM)
[22]
  Ki: 4.1 µM
[23]
  Selectivity index: < 0.05
[13]
  MIC: 1 µg/mL (≈ 1.78 µM)
[24]
  Ki: 4.1 µM
[25]
  Ratio Ki: > 306
[32]
  Activity: 96%
[14]
  MIC: 2.5 µg/mL (≈ 4.46 µM)
[15]
  MIC: 5 µg/mL (≈ 8.92 µM)
[16]
  MIC: 1 µg/mL (≈ 1.78 µM)
[27]
  Ratio Ki: > 60
[17]
  MIC: > 25 µg/mL
[18]
  MIC: 2.5 µg/mL (≈ 4.46 µM)
[33]
  Activity: 95%

## O=C1OC(c2ccc(O)cc2)(c2ccc(O)cc2)c2c1ccc1ccccc21
[19]
  Ratio Ki: > 30
[21]
  Ki: > 132 µM
[22]
  Ki: 0.4 µM
[23]
  Selectivity index: < 1
[24]
  Ki: 4.4 µM
[25]
  Ratio Ki: > 12
[27]
  Ratio Ki: > 330

## O=C1OC(c2ccc(O)c(Br)c2)(c2ccc(O)c(Br)c2)c2c1ccc1ccccc21
[19]
  Ratio Ki: > 147
[20]
  Ki: 33 µM
[22]
  Ki: 2.7 µM
[23]
  Selectivity index: < 0.2
[24]
  Ki: 0.9 µM
[25]
  Ratio Ki: > 20
[27]
  Ratio Ki: > 49

## O=C1OC(c2cc(Cl)c(O)c(Cl)c2)(c2cc(Cl)c(O)c(Cl)c2)c2cccc3cccc1c23
[19]
  Ratio Ki: 1
[20]
  Ki: 28 µM
[21]
  Ki: 5.7 µM
[22]
  Ki: 3.3 µM
[23]
  Selectivity index: 5
[24]
  Ki: 5.3 µM
[25]
  Ratio Ki: 3
[26]
  Ki: 2 µM
[27]
  Ratio Ki: 2

## O=C1OC(c2ccc(O)cc2)(c2ccc(O)cc2)c2ccc3ccccc3c21
[20]
  Ki: 35 µM
[22]
  Ki: 0.6 µM

## O=C1OC(c2ccc(O)c(F)c2)(c2ccc(O)c(F)c2)c2cccc3cccc1c23
[20]
  Ki: 42 µM
